Measurements from the EternaBench riboswitch data.

System: MS2 coat protein
Experiment: apparent Kd, MS2 coat protein; higher = weaker binding; RNA-MaP array; FMN 200 µM where present
Summary of the method: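 Apparent Kd: the median of filtered binding-curve fits from single clusters. Designs were transcribed on Illumina sequencing-chip clusters by stalled E. coli RNA polymerase and titrated with SNAP-549-labelled MS2 coat protein from 0.7 or 1.5 nM, doubling to 3 µM, in 100 mM Tris-HCl pH 7.5, 80 mM KCl, 4 mM MgCl2, BSA, DTT, yeast tRNA and Tween-20. Each series ran without and then with constant ligand, and green signal was normalised to red-channel RNA signal and control-cluster median Fmax.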

[1] = designed as: OFF switch for flavin mononucleotide, no ligand
[2] = ligand present: flavin mononucleotide, designed as: OFF switch for flavin mononucleotide
[3] = designed as: ON switch for flavin mononucleotide, no ligand
[4] = ligand present: flavin mononucleotide, designed as: ON switch for flavin mononucleotide

Row | Sequence | apparent Kd [1] [nM] | apparent Kd [2] [nM] | apparent Kd [3] [nM] | apparent Kd [4] [nM]
1 | CGGAGCAUCGAGAAGGGCACAUGGACAACUAAACAUGAGGAUCACCCAUGUGCAGGAUAUCGAAAAUCAUGUGGCCUUGGCCGU | 15.9 | 155 |  | 
2 | UGGCCGAAGUUAGGAUAUUGGUUAGGGACGGACUAAGAAGGAGCACAUACAUGAGGAUCACCCAUGUUAGAAGAAGAUCCUCCA | 29.3 | 26.7 |  | 
3 | UGGUGACGUUUCUUCUCGACAUGAGGAUCACCCAUGUAGACAGAGGAUAUCCGAGUUGCCAAUAAGGAGAAGGCUGACUGCGAA | 6.61 | 10.2 |  | 
4 | UGUGUGUGGGCAGGAUAUGCAUGAAUAUGUAUGAUGUAGUGUGAUGUAACAUGAGGAUCACCCAUGUAGAAGGGCCGGUGUGUG | 99.3 | 116 |  | 
5 | UAGUGCAUUAGAGGAUAUUCUUACGACACGAGUAAGACAUGAGGAUCACCCAUGUUGUGGCAUGGGAAGAAGGCUGAUGUGCUA |  |  | 60 | 14.5
6 | UGGUAACAUGAGGAUCACCCAUGUCAGGAUAUCAGUAAGAAGAGAUUAGAGUAGAAUAUGAGAAGGGACUAUAG | 36.7 | 30.4 |  | 
7 | ACGGAGUCAGGAUAUUUAGAGCGUUGGCAAUGCUAGCGCAUGGAGAAGGGACAUGAGGAUCACCCAUGUUUGGA | 39.9 | 39.9 |  | 
8 | UGGGUUUGUAGUUACAUCCCUACACAGGAUAUGGGUAGUUACAUGAGGAUCACCCAUGUUCGAACUCAGAAGGGUGGAUCGUUG |  |  | 85.3 | 11.3
9 | UUAAGUCAUGUAGGAUAUCCGAGGCGAAGCGUUGGAGAAGGACAUGAGGAUCACCCAUGUUCUAGCGUCUGAGUACAGAUGCAG | 29.5 | 94.7 |  | 
10 | GCAUGGAAAGUGAGGAUAUACCACUGGAUACAGUGGUAGAAGGCACAUGAGGAUCACCCAUGUCUCUACCAUGC | 13.6 | 30.8 |  | 
11 | UAUAUGUGAGGAUAUCAGGUGUGCUAGCGUACUGGUACAUCUGAGAAGGCACAUGAGGAUCACCCAUGUAUCUU | 29.7 | 110 |  | 
12 | AAAAGACAUGAGGAUCACCCAUGUCAAGACGUGGGAGGAUAUGCAUGGAAAACAUGCUGUGCAGAAGGCCCGUGUC |  |  | 25.6 | 17.9
13 | AUAUGAGCUAUGGAGGAUAUCCAUAACAAGACAUGAGGAUCACCCAUGUAAUCAAAACAAUAAUGGGAGAAGGCCAUAGCUCAAU |  |  | 67.8 | 76.5
14 | ACAUGAGGAUCACCCAUGUAAACAUAGGAUAUUGGUGAUCAGGCAUGUUAUACAGGAUAUGUCUGCGAGAAGGAUGCACGUUGC |  |  | 583 | 465
15 | UACAUUUAACAGAAGGCGUUUAUAUUUAACUUACGAGGAUAUGUAUAACAUGAGGAUCACCCAUGUAACUUGGAUAGAAUAUCU |  |  | 9.46 | 8.32
16 | UAUCCACAUGAGGAUCACCCAUGUCAGGAUAUUAGAUCUAUAUAUACAUAUAAUUAUUUAAGAAGGGACACUAA | 11.5 | 11.8 |  | 
17 | UAAAAUAGUGUGAGGAUAUGCUGGUCCUUGGAUCAGCAGAAGGCACAUGAGGAUCACCCAUGUAGUUAAUUAUA | 41.8 | 268 |  | 
18 | CGCUAGUCAGGAUAUACGCACAUGUCACCAGACGUGAAGGGACAUGAGGAUCACCCAUGUAGAAGGGACUAGCC | 98.5 | 246 |  | 
19 | GAAUAAUUGAUCCAUUUUUAAAACAUGAGGAUCACCCAUGUGCAGGAUAUCGUGAGAGUUAAAUACGAGAAGGGCAAGAACUGU | 123 | 173 |  | 
20 | CUGGUGUGAGGAUAUCAAAGACCUCGGUAAAGAACCGAGGAUGAGAAGGCACAUGAGGAUCACCCAUGUAACAA | 23.3 | 32.9 |  | 
21 | AGGAAGUGAGGAUAUGCUGCUCGUCACUUGCGUGAUGAGUAGCAGAAGGCACAUGAGGAUCACCCAUGUAAAGA | 40.2 | 55.1 |  | 
22 | CGGCCGGGCCGAGGAUAUAAGUCUAGGACAUGAGGAUCACCCAUGUAUGUCUUAGAAGGCGGCCCGGCCAGCCUGUUACAGGCA |  |  | 31.2 | 5.85
23 | AUAUCCUAGAUAGGAUAUACUGAGGUUGAAUGGGUAGAAGGAUCGUUAGGGAAGACUACAUGAGGAUCACCCAUGUUGUUUAUU |  |  | 116 | 92.9
24 | UAUAUAUAGUAAGGAUAUGUAUUAAUUUUUUAAACAGAAGGUACUGACAUGAGGAUCACCCAUGUUUUAGUGUGGGCAUGUAGA | 78.8 | 131 |  | 
25 | AAUUUACAGCUAGGAUAUACAUGAGGAUCACCCAUGUAAUGAUAGGAUCUUAUGAUCGUAUCAGUGUAGAAGGAGCAAAUAAGA | 9.39 | 8.81 |  | 
26 | AAACAUGUCCGAGGAUAUCUGGAAACAUUUCCAAGAGAAGGCGGACAUGAGGAUCACCCAUGUCUCUCCUCAUCAAAUCCAAAU | 9.18 | 88.9 |  | 
27 | AUAUCUAUAUCAGGAUAUGGACAGGCCUGUCCGUAUUGAGACAGUAACAUGAGGAUCACCCAUGUCCAGAAGGGAUCGAUAUAU | 38.6 | 41.8 |  | 
28 | UUAGCAACAUGAGGAUCACCCAUGUAGGAUAUCGCUAUUGUAAUCAUGAAACAUGAUUACAAUAGCGAGAAGGACAUAUGCUUU | 13.9 | 14.9 |  | 

Row | Sequence | apparent Kd [1] [nM] | apparent Kd [2] [nM] | apparent Kd [3] [nM] | apparent Kd [4] [nM]
29 | GCAGCACUGUUUUACAUGAGGAUCACCCAUGUCGAUUGUUAUGAGGAUAUGCAUCGUAUGAAGAUGCAGAAGGCAUUGUGCUGC |  |  | 8.32 | 5.48
30 | CGAGGGUGGGACCCACGCUUUCGACAUGAGGAUCACCCAUGUAAGGAUAUCGCGGCCUACCAUAGCGAGAAGGUACGUGCGGGU | 13 | 25.9 |  | 
31 | GUGCGAGUGCCACAGGAUAUACGUGGAUCGACAUGAGGAUCACCCAUGUAUAUCCUAAUAAUUGCGUAGAAGGGUGGUCAGUCGG |  |  | 786 | 289
32 | CACGAUGAUGUAGGAUAUAUGCUGGAAUACAGCAUAGAAGGACAUGAGGAUCACCCAUGUAAAGUGUCUCCAAAUAACAUCGUG | 30.3 | 77.5 |  | 
33 | GGUCAUCAAGUCAGGAUAUCGUCUGGUCGGUCUGGCGAGAAGGGACAUGAGGAUCACCCAUGUCGUCUCAUCAG | 15.2 | 17.7 |  | 
34 | AUGCUUCACACAGGAUAUACAUGAGGAUCACCCAUGUGUCCACAGUAGCUGACACGAGCUACGCGGUAGAAGGGUGUGAAGCAU | 18.5 | 61.2 |  | 
35 | GCUGGUCGAGGAUAUAUAUGACGUGCUUCGGCACGAAGGUCACAUGAGGAUCACCCAUGUAGAAGGCGACCAGC | 56.4 | 390 |  | 
36 | AAAGGACGAGGAUAUACAUGAGGAUCACCCAUGUAAGAAGCAUAAUAAAAUAACUUAUGUAGAAGGCGUCCAAA | 20.5 | 84.4 |  | 
37 | UUAGCAACAUGAGGAUCACCCAUGUAGGAUAUCGCUAUUGUAAUCAUGAAACAUGAUUACAAUAGCGAGAAGGACAUAUGCUCC | 7.17 | 10.6 |  | 
38 | AAAAACAGAGGAUAUACAAAAUGAUGACGAAAGUCAUCAAAACAUGAGGAUCACCCAUGUAGAAGGCUGAAAAA | 25.9 | 22.9 |  | 
39 | UUAAAUCAUGUAGGAUAUGCAUGGCGAAGCUACGCAGAAGGACAUGAGGAUCACCCAUGUUAUAGCUACCCAGUUCGGUGGCAA | 96.1 | 221 |  | 
40 | CGGUCGAUGUAAGGAUAUCGACUGGAAUACAGUCGAGAAGGUACAUGAGGAUCACCCAUGUAAUCCAAUAAUAAAUAACGACCG | 12.6 | 22.5 |  | 
41 | ACCCGGGCUAACAUGAGGAUCACCCAUGUGUUAUACUUAAUAUAGGAUAUGUUUAUACUUUUUGGGCAGAAGGAUGGCCCGGGU |  |  | 80.1 | 62.5
42 | CUCCGGCGUGUAGGAUAUGGAUCCGAUUAGGAUCCAGAAGGACAUGAGGAUCACCCAUGUACAUGUAAACAGUCAUCACCGGAG | 6.24 | 6.99 |  | 
43 | UACGUACAGAAGAACUCCGGAUCUAGAAGGGACAUGAGGAUCACCCAUGUACCGUUGAUUGCUUGUCAGGAUAUAGACCCGGCC | 6.07 | 14.2 |  | 
44 | GGACAUGUCGUCUACAUGAGGAUCACCCAUGUCGAUAGACAUGAGGAUAUCGAUAAGAAUUGUAUCGAGAAGGCAUGUAGGUCC |  |  | 68.4 | 50.6
45 | CGAUAGGACAGAGGAUAUACACAUGAGGAUCACCCAUGUGAUUACAACGCUUAAGCUUCAAACAUGUAGAAGGCUGUCCUAUCG | 10.8 | 19.4 |  | 
46 | GGAGACCUCACAGGAUAUGCUGGACUUUGUCCAGCAGAAGGGUGAACAUGAGGAUCACCCAUGUGGUCUUCCAAAAUAUUUAAU |  |  | 693 | 280
47 | GUGCCUUGGUAGAAGGCCCAAUGCAAAGCAUAGGGAGGAUAUACAUAUAAUAAAUAAACAUGAGGAUCACCCAUGUGGCACAAA |  |  | 10.8 | 10.4
48 | AUUAUACAUGAGGAUCACCCAUGUAAUUAAUCUAGUAAGAUCUAGGAUAUCAGCUCGAUUAGAGCUGAGAAGGAGAUCACAUGU |  |  | 52.9 | 22.2
49 | ACUUGGUUACAGAAGGGCAUUUAUAAUUAUCAUUACUCAUCCUAUGUUUGCAGGAUAUGUUUAACAUGAGGAUCACCCAUGUAC |  |  | 171 | 97.6
50 | GGGUACAUCGGAGGAUAUCAUGUAAAUACAUGAGGAUCACCCAUGUCGAUGGAGACAUCGGAGAUUGAGAAGGCCGAUGUAUCG |  |  | 157 | 9.09
51 | UUUGAGUUCCGAGACCGCGGGUUCACAGAAGGCAUUAUUACAUGAGGAUCACCCAUGUGGGUACAUGAGGAUAUGUGAUAUGCG |  |  | 20.5 | 6.99
52 | GAGUGACAUGAGGAUCACCCAUGUGAGGAUAUCGGACGGACCUUGUUAGCUUCCGCCGCGAGAAGGCACAUCGG | 208 | 34.5 |  | 
53 | GCUGCAUGCAGAGGAUAUAUAACAUGAGGAUCACCCAUGUUAAUAAUAUGGAUAAACCAGAUAGUAUAGAAGGCUGCAUGCAGC | 19.5 | 23.8 |  | 
54 | GUAGCUAUCGGAGGAUAUUCAUACCGGAAACGGACAUGAGGAUCACCCAUGUGGCGAAAGCCUUGGGAGAAGGCAGAUAGCUAC |  |  | 693 | 28.6
55 | UACGUACAGAAGAACUCCGGGUCCAGAAGGGACAUGAGGAUCACCCAUGUACCGUUGAUUGCUUGUCAGGAUAUGGACCCAGCC | 7.75 | 26.8 |  | 
